{"source": "ChEMBL document CHEMBL5346868", "about": "(Eur J Med Chem, 2023)", "key": {"[1]": {"test_system": "Enterovirus A71", "assay": "Antiviral activity against human Enterovirus 71 BrCr infected in human RD cells assessed as reduction of virus induced cytopathic effect incubated for 3 days by MTS assay", "type": "functional, organism-based", "settings": "Enterovirus A, 72 h", "summary_of_the_method": "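Confluent RD cells (EMEM, 10% heat-inactivated FBS) are infected with ~100 CCID50 of EV71 BrCr and treated with a compound dilution series. After 3 days at 37 °C, 5% CO2, residual viability is measured by MTS. EC50 is the concentration giving 50% antiviral effect, from at least 2–3 independent experiments.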"}, "[2]": {"assay": "Cytotoxicity against human RD cells by MTS assay", "type": "toxicity, cell-based", "summary_of_the_method": "(§1)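 Treated, uninfected RD or HeLa cells are run alongside the matching enterovirus CPE assays, with viability read by MTS. CC50 is the concentration giving a 50% adverse effect on host cells.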"}, "[3]": {"assay": "Selectivity index, ratio of CC50 for human RD cells to EC50 for antiviral activity against human Enterovirus 71", "type": "toxicity", "settings": "read-out: Ratio CC50/EC50", "summary_of_the_method": "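SI is calculated as CC50 on uninfected RD cells divided by EC50 in the 3-day EV71 BrCr CPE-reduction MTS assay.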"}, "[4]": {"test_system": "SARS-CoV-2", "assay": "Antiviral activity against SARS-CoV-2 BetaCoV/Belgium/GHB-03021/2020 infected in african green monkey Vero cells assessed as decline in virus induced cytopathogenicity measured after 4 days by argon laser scanning microscopic analysis", "type": "functional, organism-based", "settings": "Severe acute respiratory syndrome coronavirus 2, BetaCoV/Belgium/GHB-03021/2020, Vero, 96 h"}, "[5]": {"test_system": "Zika virus", "assay": "Antiviral activity against ZIKV MR766 infected in african green monkey Vero E6 cells assessed as decline in virus induced cytopathogenicity measured after 5 days by MTS based microscopic analysis", "type": "functional, organism-based", "settings": "MR766, Vero C1008, 120 h", "summary_of_the_method": "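Vero E6 cells (10^4/well) are seeded in MEM with 2% FCS and left to adhere overnight. Cells are then infected with ZIKV MR766 (passaged in C6/36 cells) and given 2-fold serial compound dilutions. After 5 days, CPE is scored by MTS and by microscopy of fixed, stained cells. EC50 is the 50% antiviral effect.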"}, "[6]": {"assay": "Cytotoxicity against african green monkey Vero E6 cells by MTS assay", "type": "toxicity, cell-based, Vero C1008", "settings": "chlorocebus sabaeus", "summary_of_the_method": "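Cytotoxicity is measured on treated, uninfected Vero E6 cells in parallel with the antiviral assays, using a standard MTS assay. CC50 is the concentration causing a 50% adverse effect on host cells.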"}, "[7]": {"test_system": "Coxsackievirus B3", "assay": "Antiviral activity against Coxsackievirus B3 infected in african green monkey Vero cells assessed as reduction of virus induced cytopathic effect incubated for 3 days by MTS assay", "type": "functional, organism-based", "settings": "Enterovirus B, 72 h", "summary_of_the_method": "(§2)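 Same setup as the EV71 assay: confluent monolayers (Vero A for CVB3; HeLa for CVA21, EV68, HRV-A02, HRV-B14) are infected with virus and treated with a compound dilution series. Incubation is 3 days at 37 °C, 5% CO2, and residual viability is read by MTS. EC50 is the 50% effective concentration, mean of at least 2 independent experiments.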"}, "[8]": {"assay": "Cytotoxicity against african green monkey Vero cells by MTS assay", "type": "toxicity, cell-based", "settings": "chlorocebus sabaeus"}, "[9]": {"test_system": "Coxsackievirus A21", "assay": "Antiviral activity against Coxsackievirus 21 infected in human HeLa cells assessed as reduction of virus induced cytopathic effect incubated for 3 days by MTS assay", "type": "functional, organism-based", "settings": "Enterovirus C, 72 h", "summary_of_the_method": "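HeLa cells infected with coxsackievirus A21 (~100 CCID50) and treated with a compound dilution series, as in the EV71 set-up. Incubation was 3 days at 37 °C, 5% CO2, with residual viability quantified by MTS. EC50 is the concentration giving 50% antiviral effect. Values are means of ≥2 independent experiments.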"}, "[10]": {"test_system": "enterovirus D68", "assay": "Antiviral activity against Human enterovirus 68 infected in human HeLa cells assessed as reduction of virus induced cytopathic effect incubated for 3 days by MTS assay", "type": "functional, organism-based", "settings": "Enterovirus D, 72 h", "summary_of_the_method": "as §2"}, "[11]": {"test_system": "rhinovirus A2", "assay": "Antiviral activity against Human rhinovirus 2 infected in human HeLa cells assessed as reduction of virus induced cytopathic effect incubated for 3 days by MTS assay", "type": "functional, organism-based", "settings": "Rhinovirus A, 72 h", "summary_of_the_method": "as §2"}, "[12]": {"test_system": "rhinovirus B14", "assay": "Antiviral activity against Human rhinovirus 14 infected in human HeLa cells assessed as reduction of virus induced cytopathic effect incubated for 3 days by MTS assay", "type": "functional, organism-based", "settings": "Rhinovirus B, 72 h", "summary_of_the_method": "as §2"}, "[13]": {"assay": "Cytotoxicity against human HeLa cells by MTS assay", "type": "toxicity, cell-based", "summary_of_the_method": "as §1"}, "[14]": {"test_system": "Enterovirus A71", "assay": "Antiviral activity against human enterovirus 71 infected in african green monkey vero cells", "type": "functional, organism-based", "settings": "Enterovirus A"}, "[15]": {"molecular_target": "METTL3/METTL14 (Homo sapiens, UniProt Q86U44)", "sequence (Q86U44 whole entry)": "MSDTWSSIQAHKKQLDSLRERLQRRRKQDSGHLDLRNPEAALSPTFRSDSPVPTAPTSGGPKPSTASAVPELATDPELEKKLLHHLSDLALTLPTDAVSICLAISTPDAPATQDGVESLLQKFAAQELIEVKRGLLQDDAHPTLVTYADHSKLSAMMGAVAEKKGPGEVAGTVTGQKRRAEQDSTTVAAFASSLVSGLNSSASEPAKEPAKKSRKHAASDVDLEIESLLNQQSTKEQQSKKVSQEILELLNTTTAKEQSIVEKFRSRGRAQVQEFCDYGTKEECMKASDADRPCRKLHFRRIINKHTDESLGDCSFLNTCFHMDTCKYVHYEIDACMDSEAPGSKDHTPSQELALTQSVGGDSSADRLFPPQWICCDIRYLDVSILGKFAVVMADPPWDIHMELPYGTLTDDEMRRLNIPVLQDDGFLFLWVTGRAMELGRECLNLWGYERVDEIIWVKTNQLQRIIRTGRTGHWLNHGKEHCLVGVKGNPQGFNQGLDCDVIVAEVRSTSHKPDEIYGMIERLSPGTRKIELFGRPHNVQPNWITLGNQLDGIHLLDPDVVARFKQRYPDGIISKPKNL", "sequence (Q9HCE5 whole entry, further chain)": "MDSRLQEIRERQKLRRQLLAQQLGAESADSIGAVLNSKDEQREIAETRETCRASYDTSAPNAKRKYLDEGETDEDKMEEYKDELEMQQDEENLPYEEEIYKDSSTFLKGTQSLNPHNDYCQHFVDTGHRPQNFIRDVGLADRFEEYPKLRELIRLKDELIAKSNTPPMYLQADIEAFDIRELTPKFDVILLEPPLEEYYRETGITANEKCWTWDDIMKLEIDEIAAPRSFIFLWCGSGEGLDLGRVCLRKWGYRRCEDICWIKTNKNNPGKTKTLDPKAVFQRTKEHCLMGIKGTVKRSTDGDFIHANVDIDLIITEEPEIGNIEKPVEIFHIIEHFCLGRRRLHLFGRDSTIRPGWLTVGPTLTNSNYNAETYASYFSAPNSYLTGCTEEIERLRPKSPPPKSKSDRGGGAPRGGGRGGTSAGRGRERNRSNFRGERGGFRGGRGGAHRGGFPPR", "assay": "Inhibition of human recombinant full length METTL3/human N-terminal FLAG-tagged METTL14 expressed in SF9 cells assessed as methyltransferase residual activity using ssRNA 5'-rUrArC rArCrU rCrGrA rUrCrU rGrGrA rCrUrA rArArG rCrUrG rCrUrC -3' as substrate incubated for 20 mins followed by H-SAM addition measured after 2 hrs by radio isotope reaction system analysis", "summary_of_the_method": "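Compound is pre-incubated for 20 min at room temperature, then 1 μM [3H-methyl]SAM is added for 2 h at room temperature. Activity is reported as % remaining, screened at 100 μM, with IC50 from curve fits.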"}}, "note": "pEC50, pIC50: −log10 of the molar value.", "data": [{"smiles": "OC[C@H]1O[C@@H](n2cnc3c(NCc4cccc(S(F)(F)(F)(F)F)c4)ncnc32)[C@H](O)[C@@H]1O", "values": [{"measurement": "pEC50", "setting": "[1]", "value": 6.99}, {"measurement": "CC50", "setting": "[2]", "value": "> 100", "unit": "µM"}, {"measurement": "selectivity ratio", "setting": "[3]", "value": "> 1280"}, {"measurement": "pEC50", "setting": "[4]", "value": "< 4.00"}, {"measurement": "pEC50", "setting": "[5]", "value": "< 4.00"}, {"measurement": "CC50", "setting": "[6]", "value": "> 100", "unit": "µM"}, {"measurement": "pEC50", "setting": "[7]", "value": "< 4.00"}, {"measurement": "CC50", "setting": "[8]", "value": "> 100", "unit": "µM"}, {"measurement": "pEC50", "setting": "[9]", "value": 4.50}, {"measurement": "pEC50", "setting": "[10]", "value": "< 4.00"}, {"measurement": "pEC50", "setting": "[11]", "value": "< 4.00"}, {"measurement": "pEC50", "setting": "[12]", "value": "< 4.00"}, {"measurement": "CC50", "setting": "[13]", "value": 88.7, "unit": "µM"}]}, {"smiles": "C#C[C@@]1(O)[C@H](O)[C@@H](CO)O[C@H]1n1ccc2c(N)ncnc21", "values": [{"measurement": "pEC50", "setting": "[14]", "value": 6.20}]}, {"smiles": "CSC[C@H]1O[C@@H](n2cnc3c(NCc4ccccc4Cl)ncnc32)[C@H](O)[C@@H]1O", "values": [{"measurement": "pEC50", "setting": "[1]", "value": 5.58}, {"measurement": "CC50", "setting": "[2]", "value": "> 100", "unit": "µM"}, {"measurement": "selectivity ratio", "setting": "[3]", "value": "> 38.3"}, {"measurement": "pEC50", "setting": "[4]", "value": "< 4.00"}, {"measurement": "pEC50", "setting": "[5]", "value": "< 4.00"}, {"measurement": "CC50", "setting": "[6]", "value": "> 100", "unit": "µM"}]}, {"smiles": "CSC[C@H]1O[C@@H](n2cnc3c(NCc4cccc(C)c4)ncnc32)[C@H](O)[C@@H]1O", "values": [{"measurement": "pEC50", "setting": "[1]", "value": 6.05}, {"measurement": "CC50", "setting": "[2]", "value": "> 75", "unit": "µM"}, {"measurement": "selectivity ratio", "setting": "[3]", "value": "> 83.5"}, {"measurement": "pEC50", "setting": "[4]", "value": "< 4.00"}, {"measurement": "pEC50", "setting": "[5]", "value": "< 4.00"}, {"measurement": "CC50", "setting": "[6]", "value": "> 100", "unit": "µM"}, {"measurement": "pEC50", "setting": "[7]", "value": "< 4.00"}, {"measurement": "CC50", "setting": "[8]", "value": "> 50", "unit": "µM"}, {"measurement": "pEC50", "setting": "[9]", "value": "< 4.00"}, {"measurement": "pEC50", "setting": "[10]", "value": "< 4.00"}, {"measurement": "pEC50", "setting": "[11]", "value": "< 4.00"}, {"measurement": "pEC50", "setting": "[12]", "value": "< 4.00"}, {"measurement": "CC50", "setting": "[13]", "value": "> 100", "unit": "µM"}]}, {"smiles": "CSC[C@H]1O[C@@H](n2cnc3c(NCc4cccc(Cl)c4)ncnc32)[C@H](O)[C@@H]1O", "values": [{"measurement": "pEC50", "setting": "[1]", "value": 6.28}, {"measurement": "CC50", "setting": "[2]", "value": "> 20", "unit": "µM"}, {"measurement": "selectivity ratio", "setting": "[3]", "value": "> 37.7"}, {"measurement": "pEC50", "setting": "[4]", "value": "< 4.00"}, {"measurement": "pEC50", "setting": "[5]", "value": "< 4.00"}, {"measurement": "CC50", "setting": "[6]", "value": "> 100", "unit": "µM"}, {"measurement": "pIC50", "setting": "[15]", "value": 3.74}]}, {"smiles": "OC[C@H]1O[C@@H](n2cnc3c(NCc4ccc(Cl)cc4)ncnc32)[C@H](O)[C@@H]1O", "values": [{"measurement": "pEC50", "setting": "[1]", "value": 6.63}, {"measurement": "CC50", "setting": "[2]", "value": "> 100", "unit": "µM"}, {"measurement": "selectivity ratio", "setting": "[3]", "value": "> 424"}, {"measurement": "pEC50", "setting": "[4]", "value": "< 4.00"}, {"measurement": "pEC50", "setting": "[5]", "value": "< 4.00"}, {"measurement": "CC50", "setting": "[6]", "value": "> 100", "unit": "µM"}]}, {"smiles": "OC[C@H]1O[C@@H](n2ccc3c(NCc4cccc(Cl)c4)ncnc32)[C@H](O)[C@@H]1O", "values": [{"measurement": "pEC50", "setting": "[1]", "value": 7.19}, {"measurement": "CC50", "setting": "[2]", "value": "> 20", "unit": "µM"}, {"measurement": "selectivity ratio", "setting": "[3]", "value": "> 301"}, {"measurement": "pEC50", "setting": "[4]", "value": "< 4.00"}, {"measurement": "pEC50", "setting": "[5]", "value": "< 4.00"}, {"measurement": "CC50", "setting": "[6]", "value": "> 100", "unit": "µM"}, {"measurement": "pIC50", "setting": "[15]", "value": 4.23}]}]}
